High-throughput results (PubChem BioAssay)
The list is not random: actives were taken first. Their share in the collection is about 2.8%.
MC4R antagonist: antagonists of human melanocortin 4 receptor (MC4R). inhibition, % at 6.5 µM. MC4R-expressing cells, MTII-stimulated cAMP, LANCE TR-FRET. 0.48% of 360,000 active;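 active = inhibition above its plate's cutoff, the mean of tested wells on that plate plus 3 SD, cut at about 29% in these data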;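 also: 0% = Melanotan II alone and 100% = Melanotan II plus saturating MCL0020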
Target sequence (P32245 whole entry, looked up): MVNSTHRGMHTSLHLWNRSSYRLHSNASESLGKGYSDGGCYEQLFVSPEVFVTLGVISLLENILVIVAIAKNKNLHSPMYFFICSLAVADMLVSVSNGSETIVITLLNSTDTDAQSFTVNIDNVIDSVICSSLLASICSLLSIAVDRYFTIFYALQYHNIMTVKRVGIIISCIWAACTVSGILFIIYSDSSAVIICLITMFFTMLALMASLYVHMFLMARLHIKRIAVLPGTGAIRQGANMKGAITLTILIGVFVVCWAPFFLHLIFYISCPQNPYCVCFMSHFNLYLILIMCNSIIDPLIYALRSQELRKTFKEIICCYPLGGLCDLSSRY
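Assay system: human MC4R-expressing U2OS cells; reagent: Melanotan II stimulation of cells; dosing: 6.5 µM single dose; timing: compound 30 min, challenge 1 h, detection 1 h; signal: TR-FRET cAMP assay; replicates: one well per compound, no replicates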
MC4R ag barr: activates human MC4R beta-arrestin recruitment | U2OS MC4R beta-arrestin complementation, luminescence; percent of melanotan II response, DMSO zero | activation, % at 8.9 µM | 0.98% of 360,000 active | AID 540308;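 active = activation above a per-plate cutoff, the mean activation of sample wells on that plate plus 3 SD, cut at about 8% in these data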
HTR2A ag: agonists of mouse serotonin 5-HT2A receptor (HTR2A); AID 624169; P35363; CHO-K1 mHTR2A beta-arrestin complementation, luminescence; percent of 30 µM serotonin response; activation, % at 7.6 µM; 0.66% of 360,000 active;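 active = activation above a run cutoff, the mean activation of all tested compounds plus 3 SD, cut at about 14% in these data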;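 also: 0% = plate median of compound wells and 100% = 30 µM serotonin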
EBI2 block: blocks human EBI2 receptor beta-arrestin signaling; P32249; EBI2 beta-arrestin recruitment, luminescence, 7a,25-OHC stimulated; inhibition, % at 5 µM; 0.81% of 360,000 active; AID 651636; in the data active = inhibition above about 38%;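 also: enzyme fragment complementation signal reports receptor beta-arrestin coupling in cells; 0% = agonist plus DMSO wells and 100% = wells without agonist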
Target sequence (P32249 whole entry, looked up, the tested form may be a part): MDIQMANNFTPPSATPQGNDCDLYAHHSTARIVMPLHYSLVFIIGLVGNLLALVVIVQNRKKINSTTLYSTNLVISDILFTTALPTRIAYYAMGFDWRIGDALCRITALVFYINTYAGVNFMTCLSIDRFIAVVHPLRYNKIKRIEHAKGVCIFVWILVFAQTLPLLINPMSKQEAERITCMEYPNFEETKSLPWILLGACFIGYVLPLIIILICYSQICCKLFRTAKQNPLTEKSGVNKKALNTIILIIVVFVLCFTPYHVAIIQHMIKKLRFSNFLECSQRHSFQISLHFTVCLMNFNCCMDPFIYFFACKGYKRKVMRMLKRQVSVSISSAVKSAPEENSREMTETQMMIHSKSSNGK
EBI2 antag conf: EBI2 (human) antagonism, single concentration confirmation. 29% of 2,400 active. AID 651997. EBI2 beta-arrestin luminescence, 7a,25-OHC antagonism. inhibition, % at 5 µM. shares compounds with EBI2 block;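 active = inhibition of at least 50%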
EBI2 ag: activates EBI2, counter-screen for EBI2 antagonists. shares compounds with EBI2 block. EBI2-expressing cells, agonist mode, luminescence, 60 min; 0% vehicle, 100% 7α,25-dihydroxycholesterol control. activation, % at 5 µM. 2,400 tested, under 10 active;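 active = activation of at least 50%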
bGal counter: inhibits E. coli beta-galactosidase, counter-screen for EBI2 antagonists. shares compounds with EBI2 block. purified beta-galactosidase, luminescent Galacton Star, 15 min. inhibition, % at 5 µM. 1% of 2,400 active;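 active = replicate-average signal at least 3 plate SD below neutral wells, shown as high inhibition, flagging enzyme-inhibiting false positives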;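 also: 0% = DMSO wells with enzyme and 100% = wells lacking enzyme; higher means stronger loss of beta-gal luminescence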
An asterisk follows results filed as active; . = no result given.

SMILES	MC4R antagonist	MC4R ag barr	HTR2A ag	EBI2 block	EBI2 antag conf	EBI2 ag	bGal counter
O=C(Nc1ccc(Oc2ccccc2)nc1)C1CCCCN1Cc1cccc(O)c1 (configuration not stated)	-0.3	-1.0	-5.8	92.7*	73.6*	0.3	7.4
O=C(COc1ccc2ccccc2c1)Nc1ccc(S(=O)(=O)N2CCCCCC2)cc1	3.2	3.3	-2.3	55.9*	12.4	0.8	9.4
O=C(CSc1ccc(Cl)cc1)N1CCN(c2ccc(Cl)cc2[N+](=O)[O-])CC1	3.0	-0.6	-4.2	82.4*	76.0*	1.8	8.5
Cc1ccc(NC(=O)c2ccc(S(=O)(=O)N3CCCCC3)cc2)cc1	7.0	-0.1	-6.8	44.6*	41.8	1.3	-1.3
O=C(COc1ccc2cc(Br)ccc2c1)N1CCOCC1	7.4	0.3	2.2	61.6*	36.2	1.3	3.8
COc1ccc(-c2nn(-c3ccccc3)cc2/C=C/C(=O)O)cc1[N+](=O)[O-]	-31.0	-0.8	-0.1	2.5	.	.	.
Cc1ccc(C)c(N2CCN(C(=O)c3ccc(N4CCCC4=O)cc3)CC2)c1	16.9	0.8	-4.9	47.8*	21.3	-1.0	-10.9
CCCCCN(C(=O)CCC(=O)OC(C)C(=O)c1ccc(Cl)cc1)c1c(N)n(CCCC)c(=O)[nH]c1=O (configuration not stated)	10.0	-2.1	2.9	5.5	.	.	.
CC(C)c1ccc(C2OCC(C)([N+](=O)[O-])CO2)cc1 (configuration not stated)	3.3	-2.6	-0.3	7.2	.	.	.
Cc1cc(OCC(=O)N(C)C2CCCCC2)ccc1Cl	-8.4	-2.6	-2.0	73.6*	34.7	0.9	-12.1
CCO[C@H]1C[C@@H](c2ccc(CC)cc2)N(S(=O)(=O)c2ccc(C)cc2)C2CC(c3ccc(CC)cc3)N(S(=O)(=O)c3ccc(C)cc3)CC21 (some centres not stated)	.	.	3.5	4.5	.	.	.
O=C(Nc1ccc2c(c1)OCCO2)C(c1cc2ccccc2o1)N1CCN(C/C=C/c2ccccc2)CC1 (configuration not stated)	.	.	-6.2	38.9*	6.7	-1.8	-6.3
COc1ccc(OC)c(C(O)c2ncc(-c3ccc(C(F)(F)F)cc3)[nH]2)c1 (configuration not stated)	5.4	-1.7	-8.1	-2.6	.	.	.
COC(=O)C1(C(=O)OC)C2CCCCC2N(S(=O)(=O)c2ccc(C)cc2)[C@@H]1CC(C)=O (some centres not stated)	.	.	0.4	-4.3	.	.	.
COc1cc(CN2CCCCC2C(=O)Nc2ccc(Oc3ccccc3)nc2)ccc1O (configuration not stated)	8.2	-0.5	-1.1	86.9*	50.4*	0.2	3.4
CC(CNC(=O)CN1C(=O)NC2(CCOc3ccccc32)C1=O)c1ccccc1 (configuration not stated)	0.3	-1.2	1.5	2.3	.	.	.
O=C(c1cc(-c2cccc(O)c2)on1)N1CCN(C(c2ccccc2)c2ccccc2)CC1	13.8	-2.5	0.8	90.3*	73.1*	-0.1	4.3
Cc1ccc(C)c(N2CCN(C(=O)c3cc4sccc4n3C)CC2)c1	5.8	1.2	-10.9	73.9*	33.6	-0.9	-9.2
O=S(=O)(c1ccc(NC(=S)Nc2ccc(OC(F)F)cc2)cc1)N1CCOCC1	-7.0	7.0	5.2	49.1*	44.8	0.2	-2.6
COc1cccc(NC(=O)CN(C)C(=O)c2ccc3[nH]c4c(c3c2)CC(C)CC4)c1 (configuration not stated)	12.7	-1.8	-3.2	10.8	.	.	.
COc1ccc(C(c2nnnn2C2CCCCC2)N2CCN(C/C=C/c3ccccc3)CC2)cc1 (configuration not stated)	.	.	-3.2	60.1*	43.7	0.0	5.0
N#C/C(=C\c1ccncc1)c1nc2ccccc2o1	10.6	0.4	-4.8	-3.2	.	.	.
CCSc1ccc([C@@H]2[C@@H]3C(=O)N(CC)C(=O)[C@@H]3[C@]3(C(=O)OC)CCCCN23)cc1	3.5	0.5	2.2	2.0	.	.	.
CCOC(=O)C1(C)CCCCN1C(=O)c1ccc(N(C)C)cc1 (configuration not stated)	7.4	-0.5	4.9	-5.7	.	.	.
COC(=O)c1ccc(Cn2c(C)c(C(=O)NCc3cccc([N+](=O)[O-])c3)sc2=O)o1	-0.1	-1.0	-5.5	-4.9	.	.	.
SMILES	MC4R antagonist	MC4R ag barr	HTR2A ag	EBI2 block	EBI2 antag conf	EBI2 ag	bGal counter
Cc1ccc(C(=O)CNc2ccc(Cl)cc2)cc1	1.1	3.4	-1.6	57.1*	75.8*	-3.1	2.1
Cc1nc2ccccc2nc1SCC(=O)c1ccccc1	2.6	-1.7	-2.5	2.4	.	.	.
CC(=O)Nc1cccc(-c2cc(NC=O)c3ncc(-c4cccc(C(C)=O)c4)n3c2)c1	-15.7	5.2	10.6	53.6*	13.5	-0.7	-12.4
O=C(COc1ccccc1)N1CCN(c2ccc([N+](=O)[O-])c(N3CCCCC3)c2)CC1	7.6	1.0	0.5	50.2*	20.4	0.3	11.6
O=C(COc1ccc(Br)cc1)N1CCN(c2ccc([N+](=O)[O-])c(N3CCCCC3)c2)CC1	4.0	-0.6	5.1	77.0*	56.7*	-1.2	8.8
COc1ccc(NC(=O)/C=C/C(=O)O)c([N+](=O)[O-])c1	4.1	-0.7	0.5	-9.3	.	.	.
CC(CN1CCCCCC1)C(=O)NN (configuration not stated)	5.6	-0.1	-4.8	-5.0	.	.	.
CCCCCCCCCS(=O)(=O)N/N=C/c1cccc([N+](=O)[O-])c1	2.4	4.3	2.7	-0.9	.	.	.
O=C(c1cc(=O)c2cc(Cl)ccc2o1)N1CCN(Cc2ccccc2)CC1	25.0	1.1	8.8	93.0*	91.7*	-0.1	3.9
Cc1ccc2nc(Nc3nc(-c4ccccc4)cc(=O)[nH]3)nc(C)c2c1	-7.9	-0.6	5.5	13.8	.	.	.
O=C(COc1ccc(Cl)cc1)N1CCN(c2ccc([N+](=O)[O-])c(N3CCOCC3)c2)CC1	8.8	-0.2	-0.5	85.3*	61.4*	0.1	9.4
COc1ccc2cc(C(=O)N3CCN(Cc4ccc5c(c4)OCO5)CC3)[nH]c2c1	-5.1	-1.4	-13.7	85.6*	58.9*	0.4	6.3
CCCCn1nnnc1C(c1cccs1)N1CCN(C/C=C/c2ccccc2)CC1 (configuration not stated)	.	.	-5.3	43.7*	8.7	1.2	6.4
CN1CCN(C2CN(Cc3ccc(F)cc3)S(=O)(=O)C2)CC1 (configuration not stated)	.	.	3.2	-5.5	.	.	.
COc1ccc(C(c2nnnn2-c2ccc(OC)cc2)N2CCN(C/C=C/c3ccccc3)CC2)cc1 (configuration not stated)	.	.	-7.6	63.0*	30.5	-1.0	-4.9
CC(C)Oc1cc(F)ccc1-c1cc(C(=O)NCCc2ccncc2)[nH]n1	4.8	1.5	-5.2	0.0	.	.	.
S=C1NC[C@H](CC2CCCCC2)N1CCc1cccc2ccccc12	2.9	-0.7	-1.4	51.4*	19.6	1.0	7.6
COc1ccc(NC(=O)N(C)C[C@@H]2OCc3cn(nn3)CCCC(=O)N([C@@H](C)CO)C[C@H]2C)cc1	13.0	-0.4	-5.6	-4.0	.	.	.
Cc1cccc(S(=O)(=O)c2c(N)n(/N=C/c3ccco3)c3nc4ccccc4nc23)c1	10.5	1.5	1.6	58.5*	67.7*	0.2	4.4
